Measurements reported in ChEMBL document CHEMBL4428053, “Application of a Parallel Synthetic Strategy in the Discovery of Biaryl Acyl Sulfonamides as Efficient and Selective NaV1.7 Inhibitors” (J Med Chem, 2016).
Active and inactive are the calls of the source. The rule behind the calls is not given here.

Columns and labels:
[1] = target: T1, Sodium channel protein type 9 subunit alpha (Homo sapiens, UniProt Q15858); experiment: Inhibition of human Nav1.7 expressed in HEK293 cells incubated for 3 to 5 mins at -125 mV holding potential by electrophysiology assay; format: cell-based
Target sequence in this assay (Q15858 whole entry): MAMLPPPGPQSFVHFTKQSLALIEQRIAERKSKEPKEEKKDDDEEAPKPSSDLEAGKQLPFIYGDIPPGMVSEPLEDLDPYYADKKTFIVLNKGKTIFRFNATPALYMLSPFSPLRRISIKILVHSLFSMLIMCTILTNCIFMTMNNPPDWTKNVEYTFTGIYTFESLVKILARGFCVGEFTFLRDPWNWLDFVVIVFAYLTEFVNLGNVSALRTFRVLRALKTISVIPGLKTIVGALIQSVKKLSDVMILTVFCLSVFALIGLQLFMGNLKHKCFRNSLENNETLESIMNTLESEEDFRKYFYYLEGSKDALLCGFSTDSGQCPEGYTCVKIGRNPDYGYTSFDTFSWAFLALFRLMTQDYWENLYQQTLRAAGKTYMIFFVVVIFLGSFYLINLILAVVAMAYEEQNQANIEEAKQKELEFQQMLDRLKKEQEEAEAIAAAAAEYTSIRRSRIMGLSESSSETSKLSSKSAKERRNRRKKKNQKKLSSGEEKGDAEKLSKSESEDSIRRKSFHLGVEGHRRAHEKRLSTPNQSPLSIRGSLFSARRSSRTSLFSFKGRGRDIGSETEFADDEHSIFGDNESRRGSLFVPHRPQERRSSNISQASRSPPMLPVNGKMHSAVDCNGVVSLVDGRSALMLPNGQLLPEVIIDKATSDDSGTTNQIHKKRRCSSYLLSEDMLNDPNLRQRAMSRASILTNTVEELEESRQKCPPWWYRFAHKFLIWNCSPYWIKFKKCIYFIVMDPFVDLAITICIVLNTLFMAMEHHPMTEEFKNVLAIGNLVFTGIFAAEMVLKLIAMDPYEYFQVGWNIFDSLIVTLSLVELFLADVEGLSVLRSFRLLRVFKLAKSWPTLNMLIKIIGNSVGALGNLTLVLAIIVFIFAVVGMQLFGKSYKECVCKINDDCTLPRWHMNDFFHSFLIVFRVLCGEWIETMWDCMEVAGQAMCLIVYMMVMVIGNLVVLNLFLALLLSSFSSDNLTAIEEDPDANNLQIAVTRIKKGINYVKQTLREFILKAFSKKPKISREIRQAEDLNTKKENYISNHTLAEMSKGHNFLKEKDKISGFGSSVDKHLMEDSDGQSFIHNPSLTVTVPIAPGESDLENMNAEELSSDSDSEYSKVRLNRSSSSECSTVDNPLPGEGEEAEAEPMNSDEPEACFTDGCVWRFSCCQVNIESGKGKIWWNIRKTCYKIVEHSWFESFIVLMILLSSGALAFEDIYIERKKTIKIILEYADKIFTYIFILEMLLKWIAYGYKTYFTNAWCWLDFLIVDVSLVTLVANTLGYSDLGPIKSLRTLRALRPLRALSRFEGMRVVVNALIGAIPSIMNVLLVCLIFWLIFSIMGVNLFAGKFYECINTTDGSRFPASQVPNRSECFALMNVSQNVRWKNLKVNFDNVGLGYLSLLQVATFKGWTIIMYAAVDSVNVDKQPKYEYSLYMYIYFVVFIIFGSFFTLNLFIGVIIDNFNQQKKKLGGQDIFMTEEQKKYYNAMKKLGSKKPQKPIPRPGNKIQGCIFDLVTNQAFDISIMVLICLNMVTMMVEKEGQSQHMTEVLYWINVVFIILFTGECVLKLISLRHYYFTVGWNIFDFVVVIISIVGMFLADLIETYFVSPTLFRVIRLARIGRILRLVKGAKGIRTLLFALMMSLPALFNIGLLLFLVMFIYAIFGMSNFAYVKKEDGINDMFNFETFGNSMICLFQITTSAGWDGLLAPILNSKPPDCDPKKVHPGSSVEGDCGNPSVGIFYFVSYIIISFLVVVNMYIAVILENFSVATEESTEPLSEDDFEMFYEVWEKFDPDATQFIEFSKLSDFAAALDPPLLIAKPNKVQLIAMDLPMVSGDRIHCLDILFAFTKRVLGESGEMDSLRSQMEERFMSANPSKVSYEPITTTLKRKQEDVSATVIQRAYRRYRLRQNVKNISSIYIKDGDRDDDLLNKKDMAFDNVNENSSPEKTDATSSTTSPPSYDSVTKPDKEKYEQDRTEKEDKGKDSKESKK

[2] = target: Voltage-gated inwardly rectifying potassium channel KCNH2 (Homo sapiens, UniProt Q12809)
Chain of Voltage-gated inwardly rectifying potassium channel KCNH2 (Q12809 whole entry): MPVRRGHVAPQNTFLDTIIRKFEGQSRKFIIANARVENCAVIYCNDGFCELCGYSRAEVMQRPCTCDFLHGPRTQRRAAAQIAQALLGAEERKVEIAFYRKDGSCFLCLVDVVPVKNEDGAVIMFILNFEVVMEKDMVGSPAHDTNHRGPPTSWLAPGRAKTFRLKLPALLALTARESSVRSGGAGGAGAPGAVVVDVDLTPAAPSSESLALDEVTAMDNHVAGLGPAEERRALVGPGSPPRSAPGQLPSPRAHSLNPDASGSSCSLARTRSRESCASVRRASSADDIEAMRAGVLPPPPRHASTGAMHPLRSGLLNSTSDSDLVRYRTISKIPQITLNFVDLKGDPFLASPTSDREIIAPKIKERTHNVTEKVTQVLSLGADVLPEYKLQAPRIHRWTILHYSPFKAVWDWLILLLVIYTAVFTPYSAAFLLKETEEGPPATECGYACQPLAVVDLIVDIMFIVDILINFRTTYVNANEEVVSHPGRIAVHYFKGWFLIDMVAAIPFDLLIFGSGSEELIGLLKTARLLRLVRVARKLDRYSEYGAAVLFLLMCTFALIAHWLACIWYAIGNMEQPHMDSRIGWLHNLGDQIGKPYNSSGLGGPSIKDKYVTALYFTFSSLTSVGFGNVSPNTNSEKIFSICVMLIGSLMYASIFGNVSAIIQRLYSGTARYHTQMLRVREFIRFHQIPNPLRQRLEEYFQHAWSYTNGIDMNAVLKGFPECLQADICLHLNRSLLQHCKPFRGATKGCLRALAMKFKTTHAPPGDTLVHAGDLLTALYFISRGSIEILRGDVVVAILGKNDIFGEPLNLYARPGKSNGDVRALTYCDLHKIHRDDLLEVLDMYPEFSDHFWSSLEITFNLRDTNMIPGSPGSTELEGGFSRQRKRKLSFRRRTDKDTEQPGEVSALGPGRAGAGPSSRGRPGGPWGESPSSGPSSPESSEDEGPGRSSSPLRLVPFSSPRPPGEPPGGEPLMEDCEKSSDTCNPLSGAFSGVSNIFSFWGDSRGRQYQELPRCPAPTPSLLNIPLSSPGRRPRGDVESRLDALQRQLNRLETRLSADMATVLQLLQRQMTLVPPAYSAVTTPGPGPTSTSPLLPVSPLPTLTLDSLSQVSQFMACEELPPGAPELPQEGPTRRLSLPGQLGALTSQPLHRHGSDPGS

[3] = target: Sodium channel protein type 5 subunit alpha (Homo sapiens, UniProt Q14524); experiment: Inhibition of human Nav1.5 expressed in HEK293 cells incubated for 3 to 5 mins at -50 mV holding potential by electrophysiology assay; format: cell-based
[4] = target: T1, Sodium channel protein type 9 subunit alpha; experiment: Inhibition of human Nav1.7 expressed in HEK293 cells at 5 uM incubated for 3 to 5 mins at -125 mV holding potential by electrophysiology assay relative to control; format: cell-based
Target sequence in this assay (Q15858 whole entry, looked up): as the sequence (Q15858 whole entry) above

in vitro [5] = details: rat, liver microsomes
in vitro [6] = details: human, liver microsomes
Mus musculus = experiment: In vivo inhibition of Nav1.7 in C57BL/6 mouse assessed as reduction in histamine-induced scratching bouts at 30 mg/kg, po administered 4 hrs prior to histamine challenge measured for 15 mins; format: functional, organism-based
How it was run: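 Mice were dosed orally with vehicle, diphenhydramine (30 mg/kg, n = 8) or test article at 30 (n = 9), 100 (n = 10) or 300 (n = 10) mg/kg; vehicle n = 12. All groups received histamine intradermally. Total scratch bouts were counted, with unbound plasma concentration reported per dose. Statistics: one-way ANOVA with Dunnett's test versus vehicle.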

| SMILES | IC50 [1] | IC50 [3] | inhibition [4] | microsomal CLint at 1 µM (in vitro [5]) | microsomal CLint at 1 µM (in vitro [6]) | also measured |
| --- | --- | --- | --- | --- | --- | --- |
| O=S(=O)(Nc1ncns1)c1ccc2c(-c3ccc(C(F)(F)F)c(Cl)c3)nccc2c1 | 0.59 µM | 27 µM | – | – | – | Ki [2]: 2 µM |
| CS(=O)(=O)NC(=O)c1cc(F)c(-c2ccc(Cl)c(Cl)c2)cc1F | 2.54 µM | > 42 µM | – | – | – | Ki [2]: > 30 µM |
| CS(=O)(=O)NC(=O)c1cc(-c2ccc(Cl)c(Cl)c2)nc2ccccc12 | – | – | < 5% | – | – | – |
| CS(=O)(=O)NC(=O)CSCC(=O)Nc1ccc(Cl)c(Cl)c1 | – | – | < 5% | – | – | – |
| COc1cc(C(=O)NS(C)(=O)=O)c(F)cc1-c1cnc(OCC2(C)CC2)c(Cl)c1 | 0.062 µM | – | – | < 14 µL/min/mg | 110 µL/min/mg | – |
| CC(C)COc1ncc(-c2ccc(C(=O)NS(C)(=O)=O)cc2C#N)cc1Cl | 1.62 µM | 24 µM | – | < 14 µL/min/mg | 20 µL/min/mg | – |
| CS(=O)(=O)NC(=O)c1ccc2nc(-c3ccc(Cl)c(Cl)c3)cn2c1 | – | – | < 5% | – | – | – |
| CS(=O)(=O)NC(=O)Cc1ccc(NS(=O)(=O)c2ccc(Cl)c(Cl)c2)cc1 | – | – | < 5% | – | – | – |
| COc1cc(C(=O)NS(C)(=O)=O)ccc1-c1cnc(OCC(C)C)c(Cl)c1 | 0.35 µM | > 30 µM | – | 32 µL/min/mg | 44 µL/min/mg | – |
| CC(C)COc1ncc(-c2ccc(C(=O)NS(C)(=O)=O)cc2OC(F)(F)F)cc1Cl | 0.14 µM | 3.7 µM | – | < 14 µL/min/mg | > 399 µL/min/mg | – |
| COc1cc(C(=O)NS(C)(=O)=O)ccc1-c1cnc(OCc2ccc(Cl)cc2)c(Cl)c1 | 0.109 µM | 21 µM | – | < 14 µL/min/mg | < 14 µL/min/mg | – |
| CC(C)COc1ncc(-c2ccc(C(=O)NS(C)(=O)=O)c(F)c2)cc1Cl | 3.04 µM | 18 µM | – | 28 µL/min/mg | < 14 µL/min/mg | – |
| COc1cc(C(=O)NS(C)(=O)=O)ccc1-c1cnc(Oc2cc(F)ccc2F)c(Cl)c1 | – | 23.7 µM | – | 33 µL/min/mg | < 14 µL/min/mg | – |
| COc1cc(C(=O)NS(C)(=O)=O)ccc1-c1cnc(Oc2cc(Cl)cnc2OC)c(Cl)c1 | 0.15 µM | 11.6 µM | – | < 14 µL/min/mg | < 14 µL/min/mg | – |
| COc1cc(C(=O)NS(C)(=O)=O)ccc1-c1cnc(N2CCC[C@H]2C(C)C)c(Cl)c1 | – | 2.5 µM | – | 40 µL/min/mg | 385 µL/min/mg | – |
| CC(C)COc1ncc(Oc2nccc3cc(C(=O)NS(C)(=O)=O)ccc23)cc1Cl | 0.2 µM | – | – | – | – | – |
| CS(=O)(=O)NC(=O)Cc1ccc(Cl)c(Cl)c1 | – | – | < 5% | – | – | – |
| CC(C)COc1ncc(-c2ccc(C(=O)NS(C)(=O)=O)c(Cl)c2)cc1Cl | > 42 µM | – | – | < 14 µL/min/mg | 26 µL/min/mg | – |
| CC(C)COc1ncc(-c2ccc(C(=O)NS(C)(=O)=O)cc2C2=CCOC2)cc1Cl | 0.26 µM | > 42 µM | – | < 14 µL/min/mg | > 399 µL/min/mg | – |
| COc1cc(C(=O)NS(C)(=O)=O)ccc1-c1cnc(Oc2cc(Cl)cc(Cl)c2)c(C(F)(F)F)c1 | 0.028 µM | 2.35 µM | – | < 14 µL/min/mg | < 14 µL/min/mg | – |
| CN(C)CCOC(c1ccccc1)c1ccccc1 | – | – | – | – | – | inhibition (Mus musculus): Active |
| CS(=O)(=O)NC(=O)C1CC(=O)N(Cc2ccc(Cl)c(Cl)c2)C1 (stereo not given) | – | – | < 5% | – | – | – |
| COc1cc(C(=O)NS(C)(=O)=O)ccc1-c1cnc(OCC2(C)CC2)c(Cl)c1 | 0.2 µM | 9.3 µM | – | < 14 µL/min/mg | < 14 µL/min/mg | – |
| CS(=O)(=O)NC(=O)c1cc(F)c(Oc2ccc(Cl)c(Cl)c2)cc1F | 0.74 µM | > 30 µM | – | – | – | Ki [2]: > 30 µM |
| Cc1cc(-c2cnc(OCC(C)C)c(Cl)c2)ccc1C(=O)NS(C)(=O)=O | > 42 µM | – | – | < 14 µL/min/mg | 22 µL/min/mg | – |
| CS(=O)(=O)NC(=O)c1ccc(-c2ccc(Cl)c(Cl)c2)cc1 | 10.7 µM | > 42 µM | – | – | – | Ki [2]: > 30 µM |

| SMILES | IC50 [1] | IC50 [3] | inhibition [4] | microsomal CLint at 1 µM (in vitro [5]) | microsomal CLint at 1 µM (in vitro [6]) | also measured |
| --- | --- | --- | --- | --- | --- | --- |
| CS(=O)(=O)NC(=O)c1ccc2c(-c3ccc(C(F)(F)F)c(Cl)c3)nccc2c1 | 1.55 µM | > 30 µM | – | – | – | Ki [2]: > 30 µM |
| COc1cc(C(=O)NS(C)(=O)=O)ccc1-c1cnc(Sc2cccc(C)c2)c(Cl)c1 | 0.16 µM | – | – | < 14 µL/min/mg | 199 µL/min/mg | – |
| CS(=O)(=O)NC(=O)c1cc(-c2ccc(Cl)c(Cl)c2)[nH]n1 | – | – | < 5% | – | – | – |
| CS(=O)(=O)NC(=O)c1cc(F)c(COc2ccc(Cl)c(Cl)c2)cc1F | – | – | – | – | – | Ki [2]: > 30 µM |
| CS(=O)(=O)NC(=O)C1CC(=O)N(c2ccc(Cl)c(Cl)c2)C1 (stereo not given) | – | – | < 5% | – | – | – |
| CS(=O)(=O)NC(=O)c1cscc1SCc1ccc(Cl)c(Cl)c1 | – | – | < 5% | – | – | – |
| CC(C)COc1ncc(-c2c(F)cc(C(=O)NS(C)(=O)=O)cc2F)cc1Cl | 1.24 µM | – | – | – | – | – |
| CS(=O)(=O)NC(=O)CNC(=O)c1ccc(Cl)c(Cl)c1 | – | – | < 5% | – | – | – |
| CS(=O)(=O)NC(=O)C1CCN(C(=O)c2ccc(Cl)c(Cl)c2)C1 (stereo not given) | – | – | < 5% | – | – | – |
| CS(=O)(=O)NC(=O)c1csc(Nc2ccc(Cl)c(Cl)c2)n1 | – | – | < 5% | – | – | – |
| COc1cc(C(=O)NS(C)(=O)=O)ccc1-c1cnc(Oc2cc(Cl)cc(Cl)c2)c(C(F)F)c1 | – | 18.8 µM | – | < 14 µL/min/mg | < 14 µL/min/mg | – |
| Cc1nn(-c2ccc(Cl)c(Cl)c2)c(C)c1C(=O)NS(C)(=O)=O | – | – | < 5% | – | – | – |
| CC(C)(C)OC(=O)N[C@@H](CC(=O)NS(C)(=O)=O)Cc1ccc(Cl)c(Cl)c1 | – | – | < 5% | – | – | – |
| CC(C)COc1ncc(-c2ccc(C(=O)NS(C)(=O)=O)cc2Cl)cc1Cl | 0.29 µM | – | – | 16.5 µL/min/mg | 30 µL/min/mg | – |
| CS(=O)(=O)NC(=O)CSCc1ccc(Cl)c(Cl)c1 | – | – | < 5% | – | – | – |
| COc1cc(C(=O)NS(C)(=O)=O)c(F)cc1-c1cnc(OC2CCC2)c(Cl)c1 | 0.11 µM | – | – | – | – | – |
| CC(C)COc1ncc(-c2ncc(C(=O)NS(C)(=O)=O)cc2F)cc1Cl | 10.6 µM | – | – | 18 µL/min/mg | 18 µL/min/mg | – |
| COc1cc(C(=O)NS(C)(=O)=O)ccc1-c1cnc(OC2CCC2)c(Cl)c1 | 0.55 µM | 17.8 µM | – | 17 µL/min/mg | 102 µL/min/mg | – |
| CS(=O)(=O)NC(=O)c1ccc(=O)n(Cc2ccc(Cl)c(Cl)c2)c1 | – | – | < 5% | – | – | – |
| CS(=O)(=O)NC(=O)CCc1ccc(Cl)c(Cl)c1 | – | – | < 5% | – | – | – |
| CS(=O)(=O)NC(=O)c1cc(-c2ccc(Cl)c(Cl)c2)on1 | – | – | < 5% | – | – | – |
| CS(=O)(=O)NC(=O)C(=O)c1cc(-c2ccc(Cl)c(Cl)c2)on1 | – | – | < 5% | – | – | – |
| CC(C)COc1ncc(-c2ccc(C(=O)NS(C)(=O)=O)cc2F)cc1Cl | 0.66 µM | 23 µM | – | 22 µL/min/mg | 27 µL/min/mg | – |
| CC(C)COc1ncc(-c2ccc(C(=O)NS(C)(=O)=O)cc2C(=O)N(C)C)cc1Cl | > 42 µM | – | – | < 14 µL/min/mg | 19 µL/min/mg | – |
| CC(C)COc1ncc(-c2ccc(C(=O)NS(C)(=O)=O)cc2)cc1Cl | 1.19 µM | – | – | < 14 µL/min/mg | 14 µL/min/mg | – |
| CC(C)COc1ncc(-c2ccc(C(=O)NS(C)(=O)=O)cc2C(F)(F)F)cc1Cl | 0.27 µM | 3.1 µM | – | < 14 µL/min/mg | > 399 µL/min/mg | – |
